Lmaj promast = Leishmania major promastigote growth inhibition; Leishmania major promastigotes, resazurin fluorescence viability; AID 1063; actives 9% (n = 200,000); inhibition, % at 10 µM; in the data active means inhibition above about 50%;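 further: promastigotes grown with compound for 44 hours at 28 °C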
bCat nuc transl = modulators of beta-catenin nuclear translocation. HeLa beta-catenin nuclear translocation, immunofluorescence imaging. nuclear translocation activity, % at 5 µM. actives 0.3% (n = 190,000);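 active means nuclear translocation activity above 50% at 5 µM, with a well cell count of 50 or more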;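 further: per-cell ratio of nuclear to cytoplasmic median beta-catenin stain intensity; plate controls were DMSO negative control for no effect and GSK-3 inhibitor IX positive control for full effect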
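Test system: human HeLa cells, endogenous beta-catenin. Times: 24 h compound exposure, 37°C. Measured by: beta-catenin immunofluorescence imaging with DAPI.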
APP transl inh = APP translation inhibition; SH-SY5Y APP 5'UTR-luciferase reporter, luminescence; inhibition, % at 2 µM; actives 0.82% (n = 190,000);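 active means inhibition above a set limit, derived from the sample mean plus 3 SD, cut at about 45% in these data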
Ba/F3 V617F tox = loss of viability in JAK2V617F-driven Ba/F3 cells. Ba/F3 EpoR-JAK2V617F viability, ATP luminescence. inhibition, % at 5.6 µM. actives 1.1% (n = 220,000). AID 1446;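 active means inhibition above the campaign mean plus 3 SD over all tested compounds, cut at about 24% in these data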;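 further: cytokine-independent growth of Ba/F3 cells driven by EpoR plus mutant JAK2; 0% = DMSO-treated cells and 100% = JAK inhibitor I control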
BaF3 parental = parental Ba/F3 viability inhibition as JAK2V617F counter-screen; inhibition, % at 5.6 µM; CellTiter-Glo ATP luminescence; actives 1.1% (n = 220,000);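 active means inhibition above a per-campaign cutoff, the mean inhibition of all tested compounds plus 3 SD, cut at about 27% in these data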;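 further: 0% = DMSO wells and 100% = JAK Inhibitor I control wells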
MT stabilizer = microtubule stabilization, imaging screen. HeLa tubulin immunostaining HCS, 24 h; share of cells brighter than vehicle mean+2SD. % tubulin-high responders, % at 10 µM. actives 0.83% (n = 200,000). AID 2205;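 active means plate Z-score above 3 for both tubulin-high and condensed-nucleus cell shares, with cell loss under 80%, at 10 µM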;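 further: anti alpha tubulin signal scored within the nucleus-defined area of each cell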
* hit, by the source's call; . = not tested or not shown. An excerpt weighted towards active compounds, which were near 9.6% of everything screened.

SMILES	Lmaj promast	bCat nuc transl	APP transl inh	Ba/F3 V617F tox	BaF3 parental	MT stabilizer
Cc1cc(-n2cccn2)ccc1CN1CCN(CC(C)C)C(CCO)C1 (centres undefined)	.	1	.	-2	3	.
Cc1cc(/C=C2\C(=N)N3N=C(C(C)C)SC3=NC2=O)c(C)n1Cc1ccccc1	.	-2	.	2	-7	.
Cc1cc(N2CCN(C)CC2)nc2ccc(NC(=O)c3ccc4c(c3)OCO4)cc12	100*	-3	-59	-2	1	5
CC(=O)c1ccc(N/N=C(/C(N)=O)C2=NC(C)(C)Cc3ccccc32)cc1	32	12	27	-1	0	6
O=C(c1ccc(=O)[nH]n1)N1CCc2ccccc2C1	.	-2	.	-5	2	.
Cc1cccc(-n2c(O)c(C=NC3CCS(=O)(=O)C3)c3ccccc3c2=O)c1C (centres undefined)	.	-1	.	-6	1	.
CC(C)(C)c1ccc(OCC(=O)N/N=C/c2cc(Br)ccc2OC(=O)c2ccco2)cc1	94*	0	-9	4	5	2
c1ccc2c(-c3[nH]ncc3CNCCCn3ncc4ccccc43)cccc2c1	77*	0	1	16	13	2
COc1ccccc1OCCCCNCCO	-1	-1	3	3	-3	2
Cc1ccccc1-n1nc(C(=O)c2cccs2)cc(-c2nc3ccccc3[nH]2)c1=N	98*	-2	-3	-1	3	3
COc1ccc(OC)c([C@@H]2OCCC=C[C@H]2C)c1	-1	.	-3	-2	4	3
CC(=O)c1ccc(NC(=S)NC(C)CCc2ccccc2)cc1 (centres undefined)	8	-2	-9	4	2	2
OCc1ccccc1CNCc1ccccc1	4	1	-16	-2	-1	4
O=C(c1ccc(-c2ccccc2)cc1)c1ccccc1C(=O)N1CCOCC1	51*	2	-3	-3	2	3
Cn1ncc2c(NNC(=O)c3ccc(Cl)cc3Cl)ncnc21	-4	-2	10	1	4	3
CCOC(=O)c1cc(-c2ccccc2)n(CC(=O)Nc2cc(OC)cc(OC)c2)c1C	96*	-7	-3	0	2	2
O=C(Nc1ccc(F)c(Cl)c1)N1CCCC1	99*	0	-6	8	7	2
COc1ccc2[nH]c(=O)c(CN(C(=O)NC3CCCCC3)C3CCCCC3)cc2c1	100*	0	-13	2	9	5
CCN(CC)Cc1c(O)ccc2c([N+](=O)[O-])c(C)n(-c3ccc(OC)cc3)c12	69*	-1	34	-2	-2	4
O=C(c1cnc2n(c1=O)CCS2)N1CCN(C(c2ccccc2)c2ccc(Cl)cc2)CC1 (centres undefined)	58*	-1	-22	-1	7	1
S=C(Nc1ccc(Cl)cc1)NC1CCN(Cc2ccccc2)CC1	99*	0	6	1	8	1
OCC1(CCc2ccccc2)CCN(Cc2cccn2-c2cccnc2)CC1	61*	1	-1	-5	1	5
Cc1c(C(=O)OCC(=O)Nc2cccc(S(N)(=O)=O)c2)oc2c1ccc1ccccc12	-2	1	-15	1	7	3
CC1CN(CC(=O)N2CCc3[nH]c4ccccc4c3C2)CC(C)O1 (centres undefined)	-4	-8	1	2	6	2
CC1(C)C(CSc2nc3ccccc3[nH]2)C1(Cl)Cl (centres undefined)	74*	1	-28	5	10	2
SMILES	Lmaj promast	bCat nuc transl	APP transl inh	Ba/F3 V617F tox	BaF3 parental	MT stabilizer
CCOc1ccc(NC(=S)N2CCCN(Cc3cccc(Cl)c3)C2)cc1	82*	1	-5	-4	1	2
COc1ccc(C(=O)Nc2cc(OC)cc(OC)c2)cc1	3	0	-125	4	69*	10
Cc1ccc(C)c(N2CCN(CCCNC(=O)Cn3cccc3C(=O)c3ccccc3)CC2)c1	47	-1	5	1	6	2
CC1=NN(c2ccc(C)c(C)c2)C(=O)/C1=C/c1ccc2c(c1)n(C)c(=O)n2C	97*	1	4	-1	2	4
CCOc1ccc(C2C(C(=O)c3cccs3)=C(O)C(=O)N2CCCn2ccnc2)cc1 (centres undefined)	-7	.	-26	-2	-1	4
Cc1ccc(Cc2c(C)nc3nc(SCC(=O)NCc4ccco4)nn3c2C)cc1	1	156*	10	2	6	22*
